According to ChEMBL document CHEMBL2157981, “Synthesis of new antimicrobial pyrrolo[2,1-a]isoquinolin-3-ones” (2012):
Calls of active or inactive are those of the source. The calls are words filed in the database; no cut-off is given here.

How the values were obtained:
Escherichia coli [1] = assay: Bactericidal activity against Escherichia coli CECT 405 at 0.2 mg/disk after 24 hrs by agar diffusion assay; format: functional
Summary of the method: (§1)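 Each bacterium, kept as 24-h cultures on solid-medium slants, was reactivated in Nutrient Broth for 24 h at 28 or 37 °C depending on species. 1 mL of this suspension was plated and overlaid with 15 mL Plate Count Agar. Once the agar solidified, five paper disks loaded with test product were applied. Plates were incubated 24 h in the dark at 28 or 37 °C by species.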

Fusarium culmorum [2] = assay: Fungicidal activity against Fusarium culmorum CCM 172 at […] after 48 hrs by agar diffusion assay; format: functional, organism-based; conditions: 0.4 mg/disk
Summary of the method: (§2)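 Fungi were grown 7 days at 28 °C on PDA, then suspended in 0.05% Tween 80 in sterile water to about 10^6 conidia/mL. 1 mL was mixed into 15 mL PDA. After setting, four 0.5 cm paper disks impregnated with test product were added. Controls were solvent-only disks and benomyl disks, dosed per fungus. The read-out was the no-growth inhibition zone (mm), as the mean ± SE of three independent experiments.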

Trichoderma viride [3] = assay: Fungicidal activity against Trichoderma viride CECT 2423 at 0.4 mg/disk after 48 hrs by agar diffusion assay; format: functional, organism-based; summary of the method: as §2
Aspergillus parasiticus [4] = assay: Fungicidal activity against Aspergillus parasiticus CECT 2681 at 0.4 mg/disk after 48 hrs by agar diffusion assay; format: functional, organism-based; summary of the method: as §2
[5] = tested on: Phytophthora citrophthora; assay: Fungicidal activity against Phytophthora citrophthora CECT 2353 at 0.4 mg/disk after 48 hrs by agar diffusion assay; format: functional, organism-based; summary of the method: as §2
[6] = tested on: Pectobacterium carotovorum; assay: Bactericidal activity against Erwinia carotovora CECT 225 at 0.2 mg/disk after 24 hrs by agar diffusion assay; format: functional; summary of the method: as §1
Salmonella typhi [7] = assay: Bactericidal activity against Salmonella typhi CECT 409 at 0.2 mg/disk after 24 hrs by agar diffusion assay; format: functional, Salmonella enterica subsp. enterica serovar Typhi; conditions: for Activity: Salmonella enterica subsp. enterica serovar Typhi
Summary of the method: (§3)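 Bacteria from 24-h slant cultures reactivated in Nutrient Broth for 24 h at 28 or 37 °C depending on strain. 1 mL of suspension was placed in a plate and overlaid with 15 mL Plate Count Agar. After solidification, five paper disks loaded with compound were applied. Plates were incubated 24 h in the dark at 28 or 37 °C depending on strain.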

Enterococcus faecalis [8] = assay: Bactericidal activity against Enterococcus faecalis CECT 481 at 0.2 mg/disk after 24 hrs by agar diffusion assay; format: functional; summary of the method: as §1
Escherichia coli [9] = assay: Bactericidal activity against Escherichia coli CECT 100 at 0.2 mg/disk after 24 hrs by agar diffusion assay; format: functional; summary of the method: as §1
Geotrichum candidum [10] = assay: Fungicidal activity against Geotrichum candidum CCM 245 at 0.4 mg/disk after 48 hrs by agar diffusion assay; format: functional, organism-based; summary of the method: as §2
Staphylococcus aureus [11] = assay: Bactericidal activity against Staphylococcus aureus CECT 86 at 0.2 mg/disk after 24 hrs by agar diffusion assay; format: functional; summary of the method: as §1
Bacillus cereus [12] = assay: Bactericidal activity against Bacillus cereus CECT 148 at 0.2 mg/disk after 24 hrs by agar diffusion assay; format: functional; summary of the method: as §1
[13] = tested on: Phytophthora citrophthora; assay: Fungicidal activity against Phytophthora citrophthora CECT 2353 at 0.2 mg/disk after 48 hrs by agar diffusion assay; format: functional; summary of the method: as §2
Geotrichum candidum [14] = assay: Fungicidal activity against Geotrichum candidum CCM 245 at 0.2 mg/disk after 48 hrs by agar diffusion assay; format: functional; summary of the method: as §2
Trichoderma viride [15] = assay: Fungicidal activity against Trichoderma viride CECT 2423 at 0.2 mg/disk after 48 hrs by agar diffusion assay; format: functional; summary of the method: as §2
Fusarium culmorum [16] = assay: Fungicidal activity against Fusarium culmorum CCM 172 at 0.2 mg/disk after 48 hrs by agar diffusion assay; format: functional; summary of the method: as §2
Aspergillus parasiticus [17] = assay: Fungicidal activity against Aspergillus parasiticus CECT 2681 at 0.2 mg/disk after 48 hrs by agar diffusion assay; format: functional; summary of the method: as §2
Trichoderma viride [18] = assay: Fungicidal activity against Trichoderma viride CECT 2423 at 20 ug/disk after 48 hrs by agar diffusion assay; format: functional; conditions: CECT 2423, 48 h, read-out: IZ
Summary of the method: (§4)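 Fungi were grown on PDA for 7 days at 28 °C and suspended in 0.05% Tween 80 to about 10^6 conidia/mL. 1 mL was mixed into 15 mL PDA. Four 0.5 cm paper disks carrying compound were placed on the set agar. Solvent-only disks served as negative control. The inhibition zone (mm) around each disk was measured. Values are the mean of three independent experiments.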

Aspergillus parasiticus [19] = assay: Fungicidal activity against Aspergillus parasiticus CECT 2681 at 20 ug/disk after 48 hrs by agar diffusion assay; format: functional; conditions: CECT 2681, 48 h, read-out: IZ; summary of the method: as §4
[20] = tested on: Phytophthora citrophthora; assay: Fungicidal activity against Phytophthora citrophthora CECT 2353 at 30 ug/disk after 48 hrs by agar diffusion assay; format: functional; conditions: CECT 2353, 48 h, read-out: IZ; summary of the method: as §4
Escherichia coli [21] = assay: Bactericidal activity against Escherichia coli CECT 405 at 0.3 mg/disk after 24 hrs by agar diffusion assay; format: functional, organism-based; summary of the method: as §1
Bacillus cereus [22] = assay: Bactericidal activity against Bacillus cereus CECT 148 at 0.3 mg/disk after 24 hrs by agar diffusion assay; format: functional, organism-based; summary of the method: as §1
[23] = tested on: Pectobacterium carotovorum; assay: Bactericidal activity against Erwinia carotovora CECT 225 at 0.3 mg/disk after 24 hrs by agar diffusion assay; format: functional, organism-based; summary of the method: as §1
Staphylococcus aureus [24] = assay: Bactericidal activity against Staphylococcus aureus CECT 86 at 0.3 mg/disk after 24 hrs by agar diffusion assay; format: functional, organism-based; summary of the method: as §1
Salmonella typhi [25] = assay: Bactericidal activity against Salmonella typhi CECT 409 at 0.3 mg/disk after 24 hrs by agar diffusion assay; format: functional, organism-based; conditions: Salmonella enterica subsp. enterica serovar Typhi; summary of the method: as §3
Escherichia coli [26] = assay: Bactericidal activity against Escherichia coli CECT 100 at 0.3 mg/disk after 24 hrs by agar diffusion assay; format: functional, organism-based; summary of the method: as §1
Enterococcus faecalis [27] = assay: Bactericidal activity against Enterococcus faecalis CECT 481 at 0.3 mg/disk after 24 hrs by agar diffusion assay; format: functional, organism-based; summary of the method: as §1

| Structure (SMILES) | inhibition zone (IZ) (Escherichia coli [1]) [mm] | Activity (Fusarium culmorum [2]) | Activity (Trichoderma viride [3]) | Activity (Aspergillus parasiticus [4]) | Activity [5] | inhibition zone (IZ) [6] [mm] | inhibition zone (IZ) (Salmonella typhi [7]) [mm] | inhibition zone (IZ) (Enterococcus faecalis [8]) [mm] | inhibition zone (IZ) (Escherichia coli [9]) [mm] | Activity (Geotrichum candidum [10]) | inhibition zone (IZ) (Staphylococcus aureus [11]) [mm] | inhibition zone (IZ) (Bacillus cereus [12]) [mm] | further results |
| --- | --- | --- | --- | --- | --- | --- | --- | --- | --- | --- | --- | --- | --- |
| O=C1CCC2c3cc(OCc4ccc(F)cc4)c(OCc4ccc(F)cc4)cc3CCN12 (centres undefined) | 6.83 | inactive | inactive | inactive | inactive | 7 | 5.83 | 6.33 | 0 | inactive | 0 | 7.33 | – |
| O=C(COc1ccc2c(c1)CCN1C(=O)CCC21)N1CCCCC1 (centres undefined) | – | – | – | – | – | – | – | – | – | – | – | – | Activity [13]: inactive; Activity (Escherichia coli [1]): inactive; Activity (Geotrichum candidum [14]): inactive; Activity (Trichoderma viride [15]): inactive; Activity (Fusarium culmorum [16]): inactive; Activity [6]: inactive; Activity (Salmonella typhi [7]): inactive; Activity (Enterococcus faecalis [8]): inactive; Activity (Aspergillus parasiticus [17]): inactive; Activity (Escherichia coli [9]): inactive; Activity (Staphylococcus aureus [11]): inactive; Activity (Bacillus cereus [12]): inactive |
| O=C(COc1cc2c(cc1OCC(=O)Nc1ccccc1)C1CCC(=O)N1CC2)Nc1ccccc1 (centres undefined) | – | inactive | inactive | inactive | inactive | – | – | – | – | inactive | – | – | Activity (Escherichia coli [1]): inactive; Activity [6]: inactive; Activity (Salmonella typhi [7]): inactive; Activity (Enterococcus faecalis [8]): inactive; Activity (Escherichia coli [9]): inactive; Activity (Staphylococcus aureus [11]): inactive; Activity (Bacillus cereus [12]): inactive |
| CCCCNC(=O)n1c(NC(=O)OC)nc2ccccc21 [BENOMYL] | – | – | – | – | – | – | – | – | – | – | – | – | zone of inhibition at 20 µg/disc (Trichoderma viride [18]): 29.3 mm; zone of inhibition at 20 µg/disc (Aspergillus parasiticus [19]): 29.3 mm; inhibition zone (IZ) (Geotrichum candidum [14]): 0 mm; inhibition zone (IZ) (Fusarium culmorum [16]): 27.66 mm; zone of inhibition at 30 µg/disc [20]: 44.3 mm |
| O=C1CCC2c3ccc(OCc4ccc(F)cc4)cc3CCN12 (centres undefined) | 6.16 | – | – | – | – | 8 | 0 | 0 | 0 | – | 6.33 | 7.5 | inhibition zone (IZ) [13]: 10.66 mm; inhibition zone (IZ) (Geotrichum candidum [14]): 7 mm; inhibition zone (IZ) (Trichoderma viride [15]): 8.1 mm; inhibition zone (IZ) (Fusarium culmorum [16]): 10.5 mm; inhibition zone (IZ) (Aspergillus parasiticus [17]): 7.83 mm |
| O=C1CCC2c3cc(O)c(O)cc3CCN12 (racemic) | 0 | inactive | inactive | inactive | inactive | 0 | 0 | 0 | 0 | inactive | 0 | 6.66 | – |
| O=C1CCC2c3ccc(O)cc3CCN12 (centres undefined) | 0 | – | – | – | – | 0 | 0 | 0 | 0 | – | 0 | 7.5 | Activity [13]: inactive; Activity (Geotrichum candidum [14]): inactive; Activity (Trichoderma viride [15]): inactive; Activity (Fusarium culmorum [16]): inactive; Activity (Aspergillus parasiticus [17]): inactive |
| COc1cc2c(cc1OC)C1CCC(=O)N1CC2 (centres undefined) | – | inactive | inactive | inactive | inactive | – | – | – | – | inactive | – | – | Activity (Escherichia coli [21]): Active; Activity (Bacillus cereus [22]): Active; Activity [23]: Active; Activity (Staphylococcus aureus [24]): Active; Activity (Salmonella typhi [25]): Active; Activity (Escherichia coli [26]): Active; Activity (Enterococcus faecalis [27]): Active |
